The values that follow come from ChEMBL document CHEMBL4007456, “Heterocyclyl Tetracyclines. 1. 7-Trifluoromethyl-8-Pyrrolidinyltetracyclines: Potent, Broad Spectrum Antibacterial Agents with Enhanced Activity against Pseudomonas aeruginosa” (2017).

In brackets after ≈: the same amount, converted by molar mass. Activity calls are given as the source filed them. No cut-off for these calls is given here. Bounds are passed on as bounds.

The test system of assay [1] is Staphylococcus aureus. In words: Antibacterial activity against gram-positive Staphylococcus aureus SA101 by CLSI method. The format is functional. A digest of the protocol:
(§1)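 Broth microdilution MIC per CLSI in cation-adjusted Mueller Hinton broth, prepared fresh and held at 4 °C. Defibrinated horse blood added where appropriate. Compounds serially diluted in sterile deionized water. Strains from ATCC unless otherwise noted. Runs accepted when comparator antibiotics fell within QC ranges for ATCC quality control strains.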

Assay [2] has as its system Pseudomonas aeruginosa. The experiment in a line: Antibacterial activity against Pseudomonas aeruginosa PA694 in CD-1 mouse model of thigh infection assessed as reduction in log10CFU per gram of thigh administered intranasally as bid for 2 to 12 hrs of post-infection measured after 24 hrs. Format: functional.
The test system of assay [3] is Acinetobacter baumannii. In words: Antibacterial activity against gram-negative Acinetobacter baumannii AB250 by CLSI method. The format is functional. Put shortly:
as §1

The subject of assay [4] is Pseudomonas aeruginosa. In words: Antibacterial activity against Pseudomonas aeruginosa PA1145 in BALB/c mouse model of lung infection assessed as reduction in log10CFU per gram of lung at 5 mg/kg, iv bid administered 2 to 12 hrs of post-infection measured after 24 hrs relative to untreated control. Format: functional. Put shortly: (§2)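 Female BALB/c mice, 18 to 20 g, infected intranasally under light anesthesia with ~ 2 x 10^7 CFU/mouse of P. aeruginosa PA1145 (cystic fibrosis isolate) in 0.05 mL. Treatment at 2 and 12 h post-infection, IV, or intranasally for tobramycin; n = 6 per group. Lungs harvested 24 h after treatment began, homogenized, plated on MacConkey medium, incubated overnight at 37 °C in 5% CO2. CFU per gram lung compared with T = 24 h untreated control.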

In assay [5] the test system is Proteus mirabilis. The experiment in a line: Antibacterial activity against gram-negative Proteus mirabilis PM385 by CLSI method. The format is functional. A digest of the protocol: as §1
Assay [6] has as its system Klebsiella pneumoniae. In words: Antibacterial activity against gram-negative Klebsiella pneumoniae KP457 harboring blacTX-M-15 extended spectrum beta-lactamase gene by CLSI method. The format is functional. Put shortly: (§3)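 CLSI broth microdilution MIC in fresh cation-adjusted Mueller Hinton broth, supplemented with defibrinated horse blood where appropriate. Compounds serially diluted in sterile deionized water. Runs accepted when comparator antibiotics against ATCC quality-control strains fell within recommended ranges.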

Assay [7] relates to Pseudomonas aeruginosa. The experiment in a line: Antibacterial activity against Pseudomonas aeruginosa PA694 in CD-1 mouse model of thigh infection assessed as reduction in log10CFU per gram of thigh at 5 mg/kg, iv bid administered 2 to 12 hrs of post-infection measured after 24 hrs relative to untreated control. The format is functional. Put shortly:
(§4)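 Groups of 5 female specific-pathogen-free CD-1 mice, 22 ± 2 g. Right thigh inoculated intramuscularly with 3-5 x 10^6 CFU/mouse of P. aeruginosa PA694 (UTI isolate). Dosed IV at 5, 15 or 40 mg/kg at 2 and 12 h post-infection. Thigh muscle harvested at 24 h post-infection, homogenized in PBS (pH 7.4), plated on Brain Heart Infusion agar + 0.5% charcoal. Log10 CFU per gram thigh compared with 24 h untreated control.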

Assay [8] has as its system Pseudomonas aeruginosa. The experiment in a line: Antibacterial activity against Pseudomonas aeruginosa PA1145 in BALB/c mouse model of lung infection administered as iv bid for 2 to 12 hrs of post-infection measured after 24 hrs. The format is functional. A digest of the protocol: (§5)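 Female BALB/c mice (18–20 g) infected intranasally with ~2 x 10^7 CFU/mouse P. aeruginosa PA1145 (cystic fibrosis isolate) under light anesthesia. Dosing at 2 and 12 h post-infection, IV (compound, tigecycline, amikacin) or intranasal (tobramycin); n = 6 per group. Lungs harvested 24 h after treatment start, homogenized, plated on MacConkey agar, 37 °C overnight; CFU/g lung; Mann-Whitney vs T = 0 h or 24 h controls.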

Assay [9] deals with Enterococcus faecalis. In words: Antibacterial activity against gram-positive Enterococcus faecalis EFs327 harboring tet(M) by CLSI method. Format: functional. A digest of the protocol:
as §3

The test system of assay [10] is Staphylococcus aureus. The experiment in a line: Antibacterial activity against gram-positive Staphylococcus aureus SA161 harboring tet(M) by CLSI method. Format: functional. A digest of the protocol:
as §3

Assay [11] relates to Pseudomonas aeruginosa. The experiment in a line: Antibacterial activity against Pseudomonas aeruginosa PA694 in CD-1 mouse model of thigh infection administered as iv bid for 2 to 12 hrs of post-infection measured after 24 hrs. Format: functional. Put shortly:
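Female specific-pathogen-free CD-1 mice (22 ± 2 g), groups of 5, inoculated intramuscularly into right thigh with 3-5 x 10^6 CFU/mouse P. aeruginosa PA694 (UTI isolate). IV dosing at 5, 15 and 40 mg/kg at 2 and 12 h post-infection. Thigh muscle harvested at 24 h, homogenized in PBS pH 7.4, plated on Brain Heart Infusion agar + 0.5% charcoal; CFU/g thigh vs untreated controls; Mann-Whitney.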

Assay [12] concerns Pseudomonas aeruginosa. The experiment in a line: Antibacterial activity against Pseudomonas aeruginosa PA1145 in BALB/c mouse model of lung infection assessed as reduction in log10CFU per gram of lung compound administered intranasally as bid for 2 to 12 hrs of post-infection measured after 24 hrs. The format is functional. Put shortly:
as §2

The test system of assay [13] is Stenotrophomonas maltophilia. In words: Antibacterial activity against gram-negative Stenotrophomonas maltophilia SM256 by CLSI method. Format: functional. Put shortly: as §1
Assay [14] has as its system Escherichia coli. The experiment in a line: Antibacterial activity against gram-negative Escherichia coli EC155 harboring tet(A) by CLSI method. Format: functional. A digest of the protocol:
as §3

In assay [15] the test system is Burkholderia cenocepacia. The experiment in a line: Antibacterial activity against gram-negative Burkholderia cenocepacia BC240 by CLSI method. The format is functional. A digest of the protocol:
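Defibrinated horse blood added where appropriate. Compounds serially diluted in sterile deionized water. Strains from ATCC unless otherwise noted. Runs accepted when comparator antibiotics fell within QC ranges for ATCC quality control strains.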

The subject of assay [16] is Enterobacter cloacae. The experiment in a line: Antibacterial activity against gram-negative Enterobacter cloacae EC1603 harboring tet(A) by CLSI method. The format is functional. Put shortly:
as §3

In assay [17] the test system is Pseudomonas aeruginosa. The experiment in a line: Antibacterial activity against Pseudomonas aeruginosa PA694 in CD-1 mouse model of thigh infection assessed as reduction in log10CFU per gram of thigh at 15 mg/kg, iv bid administered 2 to 12 hrs of post-infection measured after 24 hrs relative to untreated control. The format is functional. Put shortly:
as §4

In assay [18] the test system is Pseudomonas aeruginosa. The experiment in a line: Antibacterial activity against gram-negative Pseudomonas aeruginosa PA555 by CLSI method. Format: functional. A digest of the protocol: as §1
For assay [19], the system named is Staphylococcus aureus. The experiment in a line: Antibacterial activity against gram-positive Staphylococcus aureus SA158 harboring tet(K) by CLSI method. Format: functional. Put shortly: as §3
In assay [20] the test system is Pseudomonas aeruginosa. In words: Antibacterial activity against Pseudomonas aeruginosa PA694 in CD-1 mouse model of thigh infection assessed as reduction in log10CFU per gram of thigh at 40 mg/kg, iv bid administered 2 to 12 hrs of post-infection measured after 24 hrs relative to untreated control. Format: functional. Put shortly: as §4
In assay [21] the test system is Escherichia coli. In words: Antibacterial activity against gram-negative Escherichia coli EC107 by CLSI method. The format is functional. Put shortly: as §1
In assay [22] the test system is Pseudomonas aeruginosa. The experiment in a line: Antibacterial activity against Pseudomonas aeruginosa PA1145 in BALB/c mouse model of lung infection assessed as reduction in log10CFU per gram of lung at 40 mg/kg, iv bid administered 2 to 12 hrs of post-infection measured after 24 hrs relative to untreated control. The format is functional. Put shortly:
as §2

The subject of assay [23] is Streptococcus pneumoniae. The experiment in a line: Antibacterial activity against gram-positive Streptococcus pneumoniae SP160 harboring tet(M) by CLSI method. Format: functional. Put shortly: as §3
In assay [24] the test system is Pseudomonas aeruginosa. The experiment in a line: Antibacterial activity against Pseudomonas aeruginosa PA1145 in BALB/c mouse model of lung infection assessed as reduction in log10CFU per gram of lung at 15 mg/kg, iv bid administered 2 to 12 hrs of post-infection measured after 24 hrs relative to untreated control. The format is functional. A digest of the protocol: as §2

The test system of assay [25] is Enterococcus faecium. In words: Antibacterial activity against gram-positive Enterococcus faecium EFm404 harboring tet(M) by CLSI method. Format: functional. A digest of the protocol: as §3
Assay [26] relates to Pseudomonas aeruginosa. The experiment in a line: Antibacterial activity against Pseudomonas aeruginosa PA1145 in BALB/c mouse model of lung infection administered intranasally as bid for 2 to 12 hrs of post-infection measured after 24 hrs. Format: functional. Put shortly: as §5
For assay [27], the system named is Pseudomonas aeruginosa. The experiment in a line: Antibacterial activity against Pseudomonas aeruginosa PA1145 in BALB/c mouse model of lung infection assessed as reduction in log10CFU per gram of lung at 40 mg/kg, in bid administered 2 to 12 hrs of post-infection measured after 24 hrs relative to untreated control. Format: functional, organism-based. A digest of the protocol:
as §5

The MIC is the lowest concentration that inhibits growth of the organism. Regarding `CN(C)[C@@H]1C(O)=C(C(N)=O)C(=O)[C@@]2(O)C(O)=C3C(=O)c4c(O)cc([C@@H]5CCCN5)c(C(F)(F)F)c4C[C@H]3C[C@@H]12`, the MIC was found to be 0.0625 µg/mL (≈ 0.113 µM) in [1]; 2 µg/mL (≈ 3.63 µM) in assay [3]; 0.5 µg/mL (≈ 0.907 µM) in assay [5]; 0.125 µg/mL (≈ 0.227 µM) in assay [6]; 2 µg/mL (≈ 3.63 µM) in assay [8]; 1 µg/mL (≈ 1.81 µM) in [9]. The MIC in assay [10] worked out at 4 µg/mL (≈ 7.25 µM); in [11], 4 µg/mL (≈ 7.25 µM); in assay [13], 1 µg/mL (≈ 1.81 µM); in [14] it was 2 µg/mL (≈ 3.63 µM); in assay [15], 8 µg/mL (≈ 14.5 µM); in assay [16], 8 µg/mL (≈ 14.5 µM). Moreover, the MIC is 4 µg/mL (≈ 7.25 µM) in assay [18]; at most 0.0156 µg/mL in [19]; at most 0.0156 µg/mL in [21]; at most 0.0156 µg/mL in assay [23]; 0.25 µg/mL (≈ 0.453 µM) in assay [25]. Further, the Activity result is “Dose-dependent effect” in assay [2]; 1.7 deltalog10CFU in assay [4]; 0.4 deltalog10CFU in [7]; “Dose-dependent effect” in assay [12]; 0.9 deltalog10CFU in assay [17]; 1.9 deltalog10CFU in assay [20]. The Activity in assay [22] turned out to be 3.7 deltalog10CFU; in assay [24], 2.3 deltalog10CFU.

As to `CN(C)c1cc(NC(=O)CNC(C)(C)C)c(O)c2c1C[C@H]1C[C@H]3[C@H](N(C)C)C(O)=C(C(N)=O)C(=O)[C@@]3(O)C(O)=C1C2=O` [TIGECYCLINE], the MIC in assay [1] was found to be 0.0625 µg/mL (≈ 0.107 µM); in assay [3], 8 µg/mL (≈ 13.7 µM); in assay [5], 4 µg/mL (≈ 6.83 µM); in assay [6], 1 µg/mL (≈ 1.71 µM); in assay [8], 16 µg/mL (≈ 27.3 µM); in assay [9] it was 0.125 µg/mL (≈ 0.213 µM). Also, the MIC was 0.125 µg/mL (≈ 0.213 µM) in assay [10]; 2 µg/mL (≈ 3.41 µM) in assay [13]; 1 µg/mL (≈ 1.71 µM) in [14]; 16 µg/mL (≈ 27.3 µM) in assay [15]; 4 µg/mL (≈ 6.83 µM) in [16]; 16 µg/mL (≈ 27.3 µM) in assay [18]. The MIC in [19] worked out at 0.125 µg/mL (≈ 0.213 µM); in assay [21] it was 0.125 µg/mL (≈ 0.213 µM); in assay [23], 0.0156 µg/mL (≈ 0.0266 µM); in assay [25], 0.0312 µg/mL (≈ 0.0533 µM). Further, the Activity in assay [22] was 4.2 deltalog10CFU.

For the molecule `NC[C@H]1O[C@H](O[C@H]2[C@H](O)[C@@H](O[C@H]3O[C@H](CO)[C@@H](O)[C@H](N)[C@H]3O)[C@H](N)C[C@@H]2N)[C@H](N)C[C@@H]1O` [TOBRAMYCIN], in assay [26], the MIC is 1 µg/mL (≈ 2.14 µM). For the same molecule, the outcome in [27] was inactive.

`C[C@@H](O)[C@H]1C(=O)N2C(C(=O)O)=C(S[C@@H]3CN[C@H](C(=O)N(C)C)C3)[C@H](C)[C@H]12` [MEROPENEM]: the Activity in assay [7] is listed as 2.9 deltalog10CFU; in assay [17], 4.2 deltalog10CFU; in assay [20] it was 4.9 deltalog10CFU. Also, the MIC in [11] was 0.125 µg/mL (≈ 0.326 µM).
